Fewer inactive variants are shown than the library holds.

B1: tRNA (parent)
chain: CUCUCGGUAGCCAAGUUGGUUUAAGGCGCAAGACUUUAAUUUAUCACUACGAAAUCUUGAGAUCGGGCGUUCGACUCGCCCCCGGGAGAUUUUUUCCUCGAGCAA

In the data set the parent is B1. In words: nonsense suppression (GFP-seq) (ratio to wild type); higher = more function; SUP4oc tRNA, yeast GFP reporter sort-seq. The gist of the method:
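Sorted GFP/RFP bins of yeast were each Illumina-sequenced with a phred ≥30 cutoff; the cells held a genome-integrated ochre-suppressor tRNA variant from a library with ~3% random mutations, a galactose-driven GFP ochre reporter, and RFP. Culture was in raffinose/galactose medium containing 80 mg/L adenine. Nonsense suppression, termed GFPSEQ, is the median GFP/RFP of the bins weighted by each variant's estimated cell share per bin, relative to the unmutated parent tRNA, for variants reaching ≥100 reads and ≥30 cells.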
Regarding A13G G67C C83G, the nonsense suppression is not above 0.026. As to A13G A87G, the nonsense suppression came out at 0.14. Take A13C U17A A31G: the nonsense suppression was 0.849.

For U16A A30G, the nonsense suppression was 0.312. Consider A13U U16G A33U, for which the nonsense suppression was found to be 0.0384. In the case of G15A it was 0.188. Take G15U U71A C82G: the nonsense suppression was not above 0.026.

Regarding G15A A31U U35C U76G C83U, the nonsense suppression is not above 0.026. As to C12U G25U, the nonsense suppression amounted to 0.192. On to C12U G25C, for which the nonsense suppression was determined as 0.184. As for C12U G88U, the nonsense suppression was determined as 0.0717. Regarding A14C C68G, the nonsense suppression was not above 0.026.

In the case of A13U G15A G73U, the nonsense suppression is not above 0.026. Regarding A13C U76A, the nonsense suppression turned out to be 0.282.

In the case of A13G A24U, the nonsense suppression was found to be 0.0411.

With A14C U63G A87C, the nonsense suppression was not above 0.026. Turning to A14U U57G, the nonsense suppression is not above 0.026. Take A14U A54C C68A G73C G84A: the nonsense suppression was determined as 0.202.

Consider A13U A31U, for which the nonsense suppression was determined as 0.193. A13U A31G: the nonsense suppression is 1.22. A14C U20G: the nonsense suppression was not above 0.026. With G15C C27G A31C the figure was not above 0.026; with A14U G86A, not above 0.026; with A14U G86C, not above 0.026. In the case of G15C A33U G61A it was not above 0.026; in that of A13C U17G, 0.958. Take A14U G18C C80U: the nonsense suppression was not above 0.026. In the case of A13C A87G, the nonsense suppression was 0.127. With A13C A87C the figure was 0.0539.

As to G15A A33G, the nonsense suppression was 0.0395. With A13U A54C G66A A74C G86A the figure was not above 0.026; with A13U U16A G85U, 0.173. A13U U16G: the nonsense suppression was determined as 0.819. Take A13U U16A: the nonsense suppression came to 0.837.

Consider C12U U17C, for which the nonsense suppression came out at 0.212. Take A14U U63A: the nonsense suppression came out at 0.0439. In the case of G15U C68U G78C C82G G84A it was not above 0.026; in that of C12U U76A, 0.244; in that of C12U U76G, 0.0906.

On to C12U U76C, for which the nonsense suppression came to 0.818.

Take A13C A33U: the nonsense suppression amounted to 0.0508. Take A14U G61C C79U: the nonsense suppression is not above 0.026. Turning to A14U G26A U57A, the nonsense suppression is not above 0.026.

On to U16A A54U, for which the nonsense suppression is 1.06. In the case of C12U G28U it was 0.0705; in that of C12U G28A, 0.51. With G15C A87U, the nonsense suppression is not above 0.026. As for A13G C56G U71G, the nonsense suppression was not above 0.026. As for A14G A60G, the nonsense suppression is 0.0456.

Take A14C A31C U58C C72A U76C C77G: the nonsense suppression was not above 0.026. As for A13G C80U, the nonsense suppression was found to be 0.0419. As for A14C C82U, the nonsense suppression is not above 0.026.

A13G U21C: the nonsense suppression was 0.211. Turning to A13G U21G, the nonsense suppression was determined as 0.026.

Regarding A13G A31G, the nonsense suppression was 0.149.

As to A14C G59U, the nonsense suppression was not above 0.026. A13C G25A: the nonsense suppression came to 0.0288. For G15U U70A G85U, the nonsense suppression was not above 0.026. In the case of A13C G61U A87C, the nonsense suppression was not above 0.026. With A13C C27U the figure was 0.0494; with A13G C82A, not above 0.026; with A13C G61A C75G, 0.761. For A14C C68U G88A, the nonsense suppression was not above 0.026. For the variant G15A C68U, the nonsense suppression was 0.0272.

Take G15C C34A C82G: the nonsense suppression turned out to be 0.816.

Consider A13U G15A, for which the nonsense suppression was 0.046.

Take A13U U16G C82U: the nonsense suppression was determined as 0.377. A13C C80U: the nonsense suppression was 0.179.

As for G15A G73C C75G, the nonsense suppression was not above 0.026.

With A13C C68U, the nonsense suppression worked out at 0.836. Take A13C C29U: the nonsense suppression turned out to be 0.806. As to A13C G18C U20G A31U, the nonsense suppression turned out to be 0.134. Turning to A13G G85A, the nonsense suppression was 0.214. A14C C56A C81G: the nonsense suppression is not above 0.026. Turning to G15A G65A, the nonsense suppression was not above 0.026.

As for A13C G78A, the nonsense suppression is 0.208. With A13U A74U the figure was 0.051; with C12U U22G, 0.745; with G15C G18U U76G A87G, not above 0.026. As for A14U G85U G88U, the nonsense suppression was not above 0.026. As to A14U C27A G78C A87C, the nonsense suppression is not above 0.026. In the case of A13U A62C, the nonsense suppression stood at 0.029. As to G15U A24G G86C, the nonsense suppression was not above 0.026.

For the variant C12U U16C G28A, the nonsense suppression worked out at 0.295. For the variant A13U C79U, the nonsense suppression was determined as 0.175.

A13G A30G: the nonsense suppression turned out to be 0.105. For A14G A31G, the nonsense suppression amounted to 0.0611. With A13U C64U, the nonsense suppression is 0.0285.

For A14U G61A, the nonsense suppression came to 0.0341. Take A13C U17G C75A: the nonsense suppression came to 1.1. A14U A23G A62U G84A: the nonsense suppression was not above 0.026. Consider A13C C72U, for which the nonsense suppression came to 0.23. In the case of A14G G19C C29A C56A G88C it was not above 0.026; in that of G15U G18A U58C G85U, not above 0.026. Regarding A13C U16A, the nonsense suppression was found to be 1.17. In the case of A13C U16C, the nonsense suppression turned out to be 1.12. Turning to G15A G59C A87C, the nonsense suppression is not above 0.026. In the case of A13G G61C, the nonsense suppression came out at 0.0301. In the case of A14U U20C A24G C75G it was not above 0.026; in that of A14G G61C, 0.0278; in that of A13G C75A, 0.71. With A13G C75U the figure was 0.305; with G15A U63G C75G, not above 0.026; with A13C C77U, 0.0493.

As to G15C G69U G73C, the nonsense suppression is not above 0.026. On to A13G C27A C29G A33U U76C G86U, for which the nonsense suppression was not above 0.026. In the case of G15A G26U U55A it was not above 0.026.

A13C U55C: the nonsense suppression worked out at 0.827. Regarding A14G G19A A31U G66C A74C G78U, the nonsense suppression is not above 0.026. A14C U16G U55C: the nonsense suppression was not above 0.026.

Turning to G15A U57C G59C G78A, the nonsense suppression was not above 0.026.

Take A13C: the nonsense suppression was 1.13. Consider A13G, for which the nonsense suppression turned out to be 0.191. With A13U, the nonsense suppression turned out to be 1.03. On to A13C A54G G73C, for which the nonsense suppression was not above 0.026. As for A14G A74C, the nonsense suppression was not above 0.026. With A13U A24G G61C the figure was 0.0375.

In the case of A14U G25U A30C G65C, the nonsense suppression is not above 0.026. For G15A C81U, the nonsense suppression was determined as 0.0386.

Consider A13U C29U C81U, for which the nonsense suppression was found to be 0.0757. With C12U U35C the figure was 0.0352; with C12U G78U G84C, not above 0.026. With A13U A24G G26C G32C A89C, the nonsense suppression was not above 0.026. On to C12U U20C, for which the nonsense suppression was found to be 0.177. In the case of C12U U20G it was 0.455. With C12U G61U, the nonsense suppression turned out to be 0.248. As for A13U G86A, the nonsense suppression is 0.0315. For the variant A13C U17C U22G G85A, the nonsense suppression amounted to 0.81. Regarding A13C C64U, the nonsense suppression is 0.0428. In the case of A14U A24U G26U C29G, the nonsense suppression is not above 0.026. With G15A A24G C29G A60C, the nonsense suppression was not above 0.026. Turning to A13U A14C U35A A60C C72U, the nonsense suppression is not above 0.026. With A13U C27U G85A the figure was 0.22; with A13C G18U G26A A31U, not above 0.026. Regarding A14G A33G G69C, the nonsense suppression was not above 0.026. In the case of U16A A62G U76G it was not above 0.026; in that of G15C U17G G19C G25U, not above 0.026; in that of A13C G28U, 0.0283. For A13C G28C, the nonsense suppression is 0.794. As for A13C G28A, the nonsense suppression worked out at 1.08. Take C12U U21A A31G: the nonsense suppression was found to be 0.214. With A14C A31U A33U, the nonsense suppression was not above 0.026.

Turning to A13G C29G G61U U70G, the nonsense suppression was not above 0.026. Consider A13C C68G G88A, for which the nonsense suppression was not above 0.026. Consider A13C A23G A31U, for which the nonsense suppression was not above 0.026.

On to G15C G25U, for which the nonsense suppression was not above 0.026. For G15A G26U, the nonsense suppression is not above 0.026. Consider A14G U17A G25A C29U U63G, for which the nonsense suppression is not above 0.026.

Turning to A14U U71A, the nonsense suppression is not above 0.026. For the variant A13G C64G, the nonsense suppression is not above 0.026. In the case of G15U A23G U55G it was not above 0.026; in that of A13U C79A G84U, not above 0.026.

With A14G U57C U58A, the nonsense suppression was not above 0.026. With A13C G88A the figure was 0.0766; with U16A C34G U63C C77G G86C, not above 0.026; with A14C C56G C72G G86A, not above 0.026. In the case of A13U U57A G65A it was not above 0.026. With G15C G19C the figure was not above 0.026. As to A14C G65C C80G A87C, the nonsense suppression was not above 0.026. Consider U16A A31G G86U, for which the nonsense suppression is not above 0.026. In the case of A13U G85A it was 1.2; in that of G15U C29U, not above 0.026; in that of A13U C72G, 0.032. Consider A14G G78A, for which the nonsense suppression is 0.0272. Consider G15U U21A U55G, for which the nonsense suppression is not above 0.026. With G15C G28U A62C G86C, the nonsense suppression is not above 0.026.

Consider U16A A60G, for which the nonsense suppression worked out at 0.247.

The record behind these values is the RNAGym collection of RNA variant scans (doi:10.1101/gad.245936.114).
